From ChEMBL document CHEMBL1649338, “Synthesis of lakshminine and antiproliferative testing of related oxoisoaporphines” (J Nat Prod, 2010)
Active and inactive are the calls of the source. No cut-off for these calls is given here.

Legend:
[1] = (§1) Antiproliferative activity against human HTB-1 cells by MTT assay; format: functional, cell-based
Procedure, shortened: (§2)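 Cells were grown in medium with 10% heat-inactivated FBS, penicillin G and streptomycin, and were plated in 96-well plates. One day after seeding, they were exposed for 72 h to 0–100 µM compound (DMSO stock diluted in complete medium, final DMSO 1%). Viability was read by MTT reduction. IC50 values came from fitting the dose-response curves to a sigmoidal model.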

SK-MES-1 = assay: Antiproliferative activity against human SKMES1 cells by MTT assay; format: functional, cell-based; procedure, shortened: as §2
[2] = Antiproliferative activity against human CRL1739 cells by MTT assay; format: functional, cell-based; procedure, shortened: as §2
AGS = assay: Antiproliferative activity against human AGS cells by MTT assay; format: functional, cell-based; procedure, shortened: as §2
J82 = assay: Antiproliferative activity against human J82 cells by MTT assay; format: functional, cell-based; procedure, shortened: as §2
[3] = (§3) Antiproliferative activity against human HTB-58 cells by MTT assay; format: functional, cell-based; procedure, shortened: as §2
MRC5 = assay: Antiproliferative activity against human MRC5 cells by MTT assay; format: cell-based; procedure, shortened: as §2
HTB-1 = assay: as §1; format: functional, cell-based; procedure, shortened: as §2
[4] = Antiproliferative activity against human CCL171 cells by MTT assay; format: cell-based; procedure, shortened: as §2
HTB-58 = assay: as §3; format: functional, cell-based; procedure, shortened: as §2

| SMILES | IC50 (SK-MES-1) [nM] | IC50 (AGS) [nM] | IC50 [1] [nM] | IC50 [2] [nM] | IC50 (J82) [nM] | IC50 [3] [nM] | Activity (MRC5) | Activity (HTB-1) | Activity [4] | Activity (SK-MES-1) | Activity (J82) | Activity (HTB-58) |
| --- | --- | --- | --- | --- | --- | --- | --- | --- | --- | --- | --- | --- |
| COc1ccc2c(c1)C(=O)c1c(NCCc3ccc(O)cc3)c(OC)cc3ccnc-2c13 [DAURIOXOISOPORPHINE A] | > 3000 | > 3000 | > 3000 | > 3000 | > 3000 | > 3000 | – | – | – | – | – | – |
| COc1cc2c3c(c1)C(=O)c1ccccc1C3=NCC2 | > 2090 | > 2090 | > 2090 | > 2090 | > 2090 | > 2090 | – | – | – | – | – | – |
| COc1cc2ccnc3c2c(c1[N+](=O)[O-])C(=O)c1ccccc1-3 | > 2090 | > 2090 | > 2090 | > 2090 | > 2090 | > 2090 | – | – | – | – | – | – |
| COc1cc2c3c(c1[N+](=O)[O-])C(=O)c1ccccc1C3=NCC2 | > 2090 | > 2090 | > 2090 | > 2090 | > 2090 | > 2090 | – | – | – | – | – | – |
| COc1cc2c3c(c1[N+](=O)[O-])CCN=C3c1ccccc1C2=O | > 2090 | > 2090 | > 2090 | > 2090 | > 2090 | > 2090 | – | – | – | – | – | – |
| COc1cc2c3c(nccc3c1)-c1ccccc1C2=O | > 2090 | > 2090 | > 2090 | > 2090 | > 2090 | > 2090 | – | – | – | – | – | – |
| COc1cc2c3c(nccc3c1[N+](=O)[O-])-c1ccccc1C2=O | – | 4500 | – | 4500 | – | – | Non-toxic | inactive | Non-toxic | inactive | inactive | inactive |

Now from value to compound, other results behind:

| IC50 (SK-MES-1) [nM] | IC50 (AGS) [nM] | SMILES | IC50 [1] [nM] | IC50 [2] [nM] | IC50 (J82) [nM] | IC50 [3] [nM] | Activity (MRC5) | Activity (HTB-1) | Activity [4] | Activity (SK-MES-1) | Activity (J82) | Activity (HTB-58) |
| --- | --- | --- | --- | --- | --- | --- | --- | --- | --- | --- | --- | --- |
| > 2090 | > 2090 | CNc1c(OC)cc2ccnc3c2c1C(=O)c1cc(OC)ccc1-3 [DAURIOXOISOAPORPHINE C] | > 2090 | > 2090 | > 2090 | > 2090 | – | – | – | – | – | – |
| > 2090 | > 2090 | COc1ccc2c(c1)C(=O)c1c(NCCc3ccc(O)cc3)c(OC)c(OC)c3ccnc-2c13 [TYRAMINOPORPINE] | > 2090 | > 2090 | > 2090 | > 2090 | – | – | – | – | – | – |
| > 2090 | > 2090 | COc1cc2c3c(nccc3c1N)-c1ccccc1C2=O | > 2090 | > 2090 | > 2090 | > 2090 | – | – | – | – | – | – |
| > 3000 | > 3000 | COc1ccc2c(c1)C(=O)c1c(N)c(OC)c(OC)c3ccnc-2c13 [DAURIOXOISOPORPHINE B] | > 3000 | > 3000 | > 3000 | > 3000 | – | – | – | – | – | – |
| > 2090 | > 2090 | COc1cc2ccnc3c2c(c1N)C(=O)c1ccccc1-3 [LAKSHMININE] | > 2090 | > 2090 | > 2090 | > 2090 | – | – | – | – | – | – |
